For data set [1], the target named is Integrin alpha-V/beta-5 (Homo sapiens, UniProt P06756+P18084). In words: In vitro inhibition of human alphaV-beta5 integrin binding in ELISA. Type of data set: protein-complex assay. The method in brief:
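Human αvβ5 coated at 1 µg/mL in Tris buffer with Ca, Mg, Mn; biotinylated human vitronectin (1 µg/mL) plus compounds (0.0001-20 µM) incubated 2 h, all at room temperature. NeutrAvidin-HRP, OPD development, absorbance 492 nm; IC50 from four-parameter fit of triplicate % inhibition relative to buffer controls.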
In general terms: An ELISA detects its analyte on a solid surface through an enzyme-linked reagent.

The nature of data set [2]: Extension in area under curve for the compound was determined in mouse upon 50 mpk peroral administration. Type of data set: ADME. As to conditions: in vivo, po, 50 mg/kg.
Data set [3] has as its system Caco-2. In words: In vitro CACO-2 cell permeability potency was determined. The data set is classed as functional, cell-based. As to conditions: Homo sapiens. Background: Caco-2 cells form a polarised layer with tight junctions and transporters.
Data set [4] in a line: Extension in area under curve for the compound was determined in mouse upon 5 mpk intravenous administration. The data set is classed as ADME. As to conditions: in vivo, 5 mg/kg.
Data set [5] can be described thus: Half life in mouse upon 50 mpk peroral administration. Type of data set: ADME, organism-based. The following applies: in vivo, po, 50 mg/kg.
The nature of data set [6]: Half life in mouse upon 5 mpk intravenous administration. As to conditions: in vivo, 5 mg/kg. The data set is classed as ADME, organism-based.
A short description of data set [7]: Oral bioavailability in mouse (dose 50 mg/kg). Type of data set: ADME, organism-based. The following applies: in vivo.
Data set [8] in a line: Area under curve for the compound was determined at infinity in mouse upon 5 mpk intravenous administration. Type of data set: ADME. As to conditions: in vivo, 5 mg/kg.
A short description of data set [9]: Maximum time required to reach maximum plasma concentration in mouse upon 50 mpk peroral administration (n=3); Range = 0.25-0.50 hr. The data set is classed as ADME, organism-based. The following applies: po, 50 mg/kg.
Data set [10] can be described thus: Maximum concentration in mouse plasma upon 50 mpk peroral administration (n=3). The data set is classed as ADME, organism-based. On the set-up: dose 50 mpk, route oral. The following applies: po, 50 mg/kg.
The nature of data set [11]: Mean residence time for the compound was determined in mouse upon 5 mpk intravenous administration. Type of data set: ADME, organism-based. As to conditions: in vivo, 5 mg/kg.
Data set [12] has as its target Integrin alpha-IIb/beta-3 (Homo sapiens, UniProt P05106+P08514). The data set can be described thus: In vitro inhibition of human alphaIIb betaIIIa integrin binding in ELISA. The data set is classed as protein-complex assay. In a few lines: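 Immobilized human fibrinogen (10 µg/mL coat, overnight 4 °C, Tris/Ca buffer pH 7.5) bound by human GPIIbIIIa (40 µg/mL) with compounds 0.027-20.0 µM, 1 h 37 °C; bound receptor detected with anti-GPIIbIIIa mAb then HRP anti-mouse IgG, OPD development, A492. % inhibition vs buffer controls, mean of three determinations; IC50 by four-parameter fit.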

Data set [13] is described as follows: Area under curve for the compound was determined at infinity in mouse upon 50 mpk peroral administration. The data set is classed as ADME. As to conditions: in vivo, po, 50 mg/kg.
The target in data set [14] is Integrin alpha-5/beta-1 (Homo sapiens, UniProt P05556+P08648). In words: In vitro inhibition of human alpha5-beta1 integrin binding in ELISA. The data set is classed as protein-complex assay. In a few lines: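 Human α5β1 coated at 3 µg/mL; blocking and binding at 30 °C. Biotinylated human fibronectin (1 µg/mL) with compounds 0.0001-20 µM, 2 h; NeutrAvidin-HRP 1 h 30 °C, OPD read at 492 nm. % inhibition vs buffer controls averaged over three determinations; IC50 by four-parameter fit.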

Data set [15] is described as follows: Apparent volume of distribution during the terminal phase was determined in mouse upon 5 mpk intravenous administration. The data set is classed as ADME, organism-based. The following applies: in vivo, 5 mg/kg, read-out: Vz.
The nature of data set [16]: Maximum clearance in mouse upon 5 mpk intravenous administration. Type of data set: ADME, organism-based. As to conditions: in vivo, 5 mg/kg.
Data set [17] addresses Integrin alpha-V/beta-3 (Homo sapiens, UniProt P05106+P06756). The data set can be described thus: In vitro inhibition of human alphaV-beta3 integrin binding in ELISA. The data set is classed as protein-complex assay. The method in brief: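 Plate-coated human αvβ3 (0.4 µg/mL) in Tris buffer with Ca, Mg, Mn; compounds 0.0001-20.0 µM with biotinylated human vitronectin (1 µg/mL), 2 h, room temperature throughout. NeutrAvidin-HRP detection, OPD read at 492 nm; % inhibition vs buffer controls from triplicate determinations, IC50 by four-parameter fit.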

Where only a bound is given, the exact number is not on record here.

Integrin alpha-IIb/beta-3, sequence (P05106 27-788 limits assumed): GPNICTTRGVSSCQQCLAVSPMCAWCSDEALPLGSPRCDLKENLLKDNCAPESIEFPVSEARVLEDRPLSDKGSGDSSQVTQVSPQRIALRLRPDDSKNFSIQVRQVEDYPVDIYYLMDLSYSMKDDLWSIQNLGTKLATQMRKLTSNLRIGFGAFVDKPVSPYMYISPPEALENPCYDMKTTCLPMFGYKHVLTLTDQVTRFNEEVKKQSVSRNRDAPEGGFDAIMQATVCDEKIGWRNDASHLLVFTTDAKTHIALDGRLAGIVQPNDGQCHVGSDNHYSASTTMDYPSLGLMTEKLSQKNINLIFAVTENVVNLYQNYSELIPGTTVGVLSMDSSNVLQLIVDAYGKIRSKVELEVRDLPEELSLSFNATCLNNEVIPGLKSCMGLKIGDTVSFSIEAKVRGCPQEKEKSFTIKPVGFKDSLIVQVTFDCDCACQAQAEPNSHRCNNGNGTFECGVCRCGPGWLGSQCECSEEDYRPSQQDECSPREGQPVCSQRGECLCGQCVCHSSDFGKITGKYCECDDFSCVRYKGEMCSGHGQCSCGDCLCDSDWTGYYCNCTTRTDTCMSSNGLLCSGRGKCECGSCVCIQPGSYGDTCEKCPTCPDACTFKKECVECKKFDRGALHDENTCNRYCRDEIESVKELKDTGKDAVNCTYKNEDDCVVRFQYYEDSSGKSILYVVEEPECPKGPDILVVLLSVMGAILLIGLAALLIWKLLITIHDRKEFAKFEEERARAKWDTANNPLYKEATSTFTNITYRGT
Integrin alpha-IIb/beta-3, sequence (P08514 32-887 limits assumed): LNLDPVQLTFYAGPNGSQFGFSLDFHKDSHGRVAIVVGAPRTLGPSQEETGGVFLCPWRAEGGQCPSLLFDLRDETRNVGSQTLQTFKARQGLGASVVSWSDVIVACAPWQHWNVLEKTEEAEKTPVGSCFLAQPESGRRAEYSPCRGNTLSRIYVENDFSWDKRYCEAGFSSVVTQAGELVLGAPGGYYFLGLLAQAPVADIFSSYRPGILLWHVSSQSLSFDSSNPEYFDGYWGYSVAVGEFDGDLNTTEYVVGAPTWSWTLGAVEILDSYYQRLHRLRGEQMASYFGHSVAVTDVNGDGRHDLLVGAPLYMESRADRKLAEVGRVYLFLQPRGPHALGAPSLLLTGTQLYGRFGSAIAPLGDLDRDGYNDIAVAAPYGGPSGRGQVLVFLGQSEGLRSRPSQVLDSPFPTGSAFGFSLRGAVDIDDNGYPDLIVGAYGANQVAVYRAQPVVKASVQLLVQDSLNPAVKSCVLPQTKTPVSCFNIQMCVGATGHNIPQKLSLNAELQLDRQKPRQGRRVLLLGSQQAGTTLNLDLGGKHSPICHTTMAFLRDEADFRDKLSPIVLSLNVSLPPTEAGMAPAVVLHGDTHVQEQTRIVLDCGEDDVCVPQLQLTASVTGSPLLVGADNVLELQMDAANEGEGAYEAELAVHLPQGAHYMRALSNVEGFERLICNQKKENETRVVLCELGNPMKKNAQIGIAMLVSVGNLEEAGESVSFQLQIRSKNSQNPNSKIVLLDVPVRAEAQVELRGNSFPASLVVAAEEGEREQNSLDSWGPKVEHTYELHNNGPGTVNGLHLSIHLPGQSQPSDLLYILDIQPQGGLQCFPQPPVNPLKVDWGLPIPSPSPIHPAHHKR
Integrin alpha-IIb/beta-3, sequence (P08514 891-1039 limits assumed): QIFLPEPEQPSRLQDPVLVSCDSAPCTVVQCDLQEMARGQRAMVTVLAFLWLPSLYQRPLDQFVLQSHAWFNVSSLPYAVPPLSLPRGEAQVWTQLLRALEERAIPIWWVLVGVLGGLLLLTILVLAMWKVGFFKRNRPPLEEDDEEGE
Integrin alpha-V/beta-3, sequence (P05106 27-788 limits assumed): as the sequence (P05106 27-788 limits assumed) above
Integrin alpha-V/beta-3, sequence (P06756 31-889 limits assumed): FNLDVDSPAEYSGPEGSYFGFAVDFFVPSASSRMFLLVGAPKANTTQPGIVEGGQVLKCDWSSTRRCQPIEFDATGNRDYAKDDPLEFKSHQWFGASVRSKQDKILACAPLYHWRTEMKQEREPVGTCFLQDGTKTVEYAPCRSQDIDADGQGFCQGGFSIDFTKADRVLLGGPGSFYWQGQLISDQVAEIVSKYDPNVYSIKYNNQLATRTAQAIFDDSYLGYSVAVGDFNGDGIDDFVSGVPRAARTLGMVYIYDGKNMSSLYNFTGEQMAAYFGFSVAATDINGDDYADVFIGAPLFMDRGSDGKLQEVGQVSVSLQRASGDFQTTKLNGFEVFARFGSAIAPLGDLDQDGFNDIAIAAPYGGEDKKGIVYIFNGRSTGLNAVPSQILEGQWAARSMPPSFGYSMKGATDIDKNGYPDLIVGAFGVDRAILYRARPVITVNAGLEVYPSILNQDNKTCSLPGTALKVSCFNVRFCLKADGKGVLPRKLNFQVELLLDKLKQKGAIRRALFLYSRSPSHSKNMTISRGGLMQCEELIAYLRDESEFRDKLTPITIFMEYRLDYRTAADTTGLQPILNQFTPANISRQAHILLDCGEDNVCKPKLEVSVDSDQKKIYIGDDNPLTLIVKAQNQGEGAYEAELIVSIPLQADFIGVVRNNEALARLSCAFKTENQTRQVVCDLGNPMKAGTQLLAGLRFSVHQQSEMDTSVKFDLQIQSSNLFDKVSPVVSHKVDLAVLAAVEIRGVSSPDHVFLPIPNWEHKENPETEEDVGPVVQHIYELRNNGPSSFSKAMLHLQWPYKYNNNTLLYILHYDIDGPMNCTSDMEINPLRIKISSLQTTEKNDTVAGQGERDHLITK
Integrin alpha-V/beta-3, sequence (P06756 891-1048 limits assumed): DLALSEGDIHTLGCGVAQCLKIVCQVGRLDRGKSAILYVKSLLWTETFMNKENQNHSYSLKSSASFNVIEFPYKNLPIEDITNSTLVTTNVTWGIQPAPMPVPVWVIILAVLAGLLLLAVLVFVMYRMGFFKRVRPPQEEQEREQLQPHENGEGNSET
Integrin alpha-5/beta-1, sequence (P05556 21-798 limits assumed): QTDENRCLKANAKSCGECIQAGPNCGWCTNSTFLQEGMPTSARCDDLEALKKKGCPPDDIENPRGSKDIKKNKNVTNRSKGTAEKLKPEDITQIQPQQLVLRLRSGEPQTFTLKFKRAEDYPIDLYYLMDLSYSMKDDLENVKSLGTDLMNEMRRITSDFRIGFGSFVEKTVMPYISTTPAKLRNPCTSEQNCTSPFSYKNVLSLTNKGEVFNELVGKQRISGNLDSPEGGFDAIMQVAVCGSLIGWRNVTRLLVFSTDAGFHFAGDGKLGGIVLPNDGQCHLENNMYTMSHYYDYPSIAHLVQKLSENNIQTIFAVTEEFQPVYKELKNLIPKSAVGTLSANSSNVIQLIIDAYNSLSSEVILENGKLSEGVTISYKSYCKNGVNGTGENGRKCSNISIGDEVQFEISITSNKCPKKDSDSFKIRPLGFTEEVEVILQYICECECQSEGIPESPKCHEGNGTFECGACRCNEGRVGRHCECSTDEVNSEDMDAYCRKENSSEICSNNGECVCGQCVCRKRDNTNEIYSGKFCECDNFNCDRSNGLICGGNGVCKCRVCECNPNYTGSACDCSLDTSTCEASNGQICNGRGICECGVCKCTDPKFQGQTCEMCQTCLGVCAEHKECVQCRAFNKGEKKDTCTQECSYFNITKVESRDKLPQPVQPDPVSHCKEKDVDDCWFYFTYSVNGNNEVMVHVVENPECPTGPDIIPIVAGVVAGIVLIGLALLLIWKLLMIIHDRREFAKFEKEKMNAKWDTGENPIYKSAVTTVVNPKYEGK
Integrin alpha-5/beta-1, sequence (P08648 42-894 limits assumed): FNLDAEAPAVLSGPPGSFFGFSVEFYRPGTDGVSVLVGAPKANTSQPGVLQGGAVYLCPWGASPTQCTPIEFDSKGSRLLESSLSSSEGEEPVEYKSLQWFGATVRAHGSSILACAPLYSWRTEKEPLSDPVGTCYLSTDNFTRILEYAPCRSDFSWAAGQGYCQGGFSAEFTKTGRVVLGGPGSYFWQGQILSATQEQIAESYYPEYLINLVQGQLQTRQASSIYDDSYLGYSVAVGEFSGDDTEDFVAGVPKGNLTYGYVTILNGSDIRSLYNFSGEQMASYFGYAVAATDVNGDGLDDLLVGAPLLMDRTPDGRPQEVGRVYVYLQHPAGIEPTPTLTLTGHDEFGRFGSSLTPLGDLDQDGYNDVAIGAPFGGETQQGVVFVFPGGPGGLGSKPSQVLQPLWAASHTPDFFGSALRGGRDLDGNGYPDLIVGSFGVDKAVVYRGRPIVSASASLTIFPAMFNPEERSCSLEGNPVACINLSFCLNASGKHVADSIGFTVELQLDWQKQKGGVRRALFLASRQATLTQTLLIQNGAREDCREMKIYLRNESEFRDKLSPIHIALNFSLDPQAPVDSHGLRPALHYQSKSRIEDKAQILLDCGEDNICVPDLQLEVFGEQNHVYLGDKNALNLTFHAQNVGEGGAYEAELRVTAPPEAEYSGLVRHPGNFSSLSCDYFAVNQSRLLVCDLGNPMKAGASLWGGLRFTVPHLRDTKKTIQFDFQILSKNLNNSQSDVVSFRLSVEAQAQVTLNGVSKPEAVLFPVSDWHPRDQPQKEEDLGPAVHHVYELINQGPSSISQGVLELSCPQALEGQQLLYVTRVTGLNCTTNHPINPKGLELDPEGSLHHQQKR
Integrin alpha-5/beta-1, sequence (P08648 895-1049 limits assumed): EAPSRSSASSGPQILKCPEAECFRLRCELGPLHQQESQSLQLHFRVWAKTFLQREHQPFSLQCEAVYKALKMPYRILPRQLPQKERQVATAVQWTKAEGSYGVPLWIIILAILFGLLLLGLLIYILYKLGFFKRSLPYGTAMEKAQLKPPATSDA

Take `CNc1cccc(CCOc2ccc3c(CCC(=O)O)coc3c2)n1`: the IC50 (as a rule, the concentration that inhibits the measured activity by half) in data set [1] is 420 nM; in data set [12], more than 20000 nM; in data set [14], more than 20000 nM; in data set [17], 33 nM. In addition, the entries for the “Ext AUC” value in [2] and in data set [4] were 1% and 2%, respectively. In data set [3], the Permeability was 1.7e-05 AB cm/s. In addition, the half-life (usually the time needed for the level to fall by half in the phase considered) was 115 min in data set [5] and 5.4 min in [6]. Moreover, the bioavailability in data set [7] amounted to 114%. The AUC inf came out at 1280 ng·h/mL in [8] and 14600 ng·h/mL in [13]. Also, in data set [9], the Tmax (as a rule, the time from dosing to the highest level) stood at 30 min. In [10], the Cmax – broadly, the peak of the concentration-time curve – stood at 16200 ng/mL. Also, the mean residence time MRT (usually the average time that molecules of a dose stay in the body) in data set [11] worked out at 6.6 min. Further, the Vd in [15] is 0.5 L/kg. For the same compound, the clearance (usually the rate of elimination divided by the concentration) in data set [16] is 65.1 mL/min/kg.
Turning to `CNc1cccc(CCOc2ccc3c(ccn3CCC(=O)O)c2)n1`, the IC50 in [1] is 210 nM; in [12], more than 20000 nM; in [14] it was 15000 nM; in [17], 49 nM. Besides, the “Ext AUC” value turned out to be 7% in data set [2] and 3% in data set [4]. The Permeability in [3] was determined as 6e-06 AB cm/s. Also, the half-life is 143 min in data set [5] and 93.6 min in [6]. Also, the bioavailability in data set [7] was 90%. Further, the AUC inf in [8] turned out to be 7100 ng·h/mL; in data set [13] it was 64000 ng·h/mL. In addition, the Tmax in data set [9] was 30 min. The same compound showed a Cmax in data set [10] of 38300 ng/mL. This compound also yielded an MRT in [11] of 103 min. Further, the Vd in [15] was found to be 1.58 L/kg. In [16], this compound yielded a clearance of 11.7 mL/min/kg.
For `O=C(O)CCn1ccc2cc(OCCCNc3ccccn3)ccc21`, the IC50 in data set [1] was 2.5 nM; in [12], more than 20000 nM; in data set [14] it was more than 20000 nM; in [17], 470 nM. For the same compound, the Permeability in data set [3] is 6e-06 AB cm/s.
Turning to `CNc1cccc(CCOc2ccc3c(CCC(=O)O)csc3c2)n1`, the IC50 in data set [1] is 140 nM; in data set [12], more than 20000 nM; in data set [14], 7800 nM; in data set [17], 30 nM. In addition, the “Ext AUC” value in [2] is given as 5%; in data set [4], 1%. Further, the Permeability in data set [3] was found to be 1.6e-05 AB cm/s. The half-life was 140 min in [5] and 44.4 min in data set [6]. Besides, the bioavailability in data set [7] is 73%. The AUC inf was determined as 5040 ng·h/mL in data set [8] and 36700 ng·h/mL in data set [13]. In addition, the time to peak (Tmax) in [9] amounted to 30 min. Further, the concentration in data set [10] peaked (Cmax) at 27500 ng/mL. Also, the MRT in data set [11] came to 33.6 min. The Vd in data set [15] was 1.05 L/kg. The same compound returned a clearance in data set [16] of 16.5 mL/min/kg.
